STK33 inh = inhibitors of purified STK33 kinase, primary screen, biochemical, ADP-Glo luminescence, homogeneous, cell-free; AID 2661, 2010; MBP phosphorylation; inhibition, % at 10 µM; Serine/threonine-protein kinase 33 (Homo sapiens), Q9BYT3; actives 0.073% (n = 320,000);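 active means inhibition at or above 25%, using the most active replicate where run in duplicate; inactive means inhibition below 25%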
GSK3beta inhib = human GSK3beta kinase inhibitors, primary screen, biochemical, cell-free homogeneous, HTS; AID 2097, 2009; actives 0.038% (n = 300,000); activity score (negative = inhibition), % at 10 µM; GST-GSK3beta kinase, ADP-Glo luminescence, 60 min; stronger effect = lower value;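 active means more than half of replicate wells score below -50%, meaning over 50% inhibition versus plate controls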;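 further: 0% = median DMSO wells and -100% = median GW8510 positive control wells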
Target sequence (P49841 whole entry, looked up): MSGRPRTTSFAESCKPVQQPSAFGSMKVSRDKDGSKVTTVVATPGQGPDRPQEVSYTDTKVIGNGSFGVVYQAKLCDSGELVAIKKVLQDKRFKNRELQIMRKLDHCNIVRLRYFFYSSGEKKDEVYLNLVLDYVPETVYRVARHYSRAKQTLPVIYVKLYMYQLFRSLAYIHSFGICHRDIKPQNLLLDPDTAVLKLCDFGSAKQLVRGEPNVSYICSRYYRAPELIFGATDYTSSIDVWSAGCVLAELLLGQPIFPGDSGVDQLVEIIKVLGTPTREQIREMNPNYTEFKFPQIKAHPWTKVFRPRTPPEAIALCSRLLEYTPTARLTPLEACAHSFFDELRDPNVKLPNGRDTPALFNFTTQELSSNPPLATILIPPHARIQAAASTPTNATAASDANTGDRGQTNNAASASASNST
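Test system: GST-tagged human GSK3beta kinase, cell-free; evaluation: activity score scaled between in-plate DMSO and GW8510 controls; measured by: ADP-Glo luminescence; incubation: 60 min reaction, RT; benchmarks: DMSO and 20 µM GW8510; reagent: peptide substrate plus 25 µM ATP (final); medium: Tris/MgCl2 kinase buffer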
Dyrk1A ADPGlo = rat Dyrk1A kinase inhibitors, primary screen, biochemical, single point, plate reader; Dual specificity tyrosine-phosphorylation-regulated kinase 1A (Rattus norvegicus), Q63470; ADP-Glo luminescence, NFATc1 peptide; actives 0.43% (n = 310,000); inhibition, % at 12.5 µM; AID 504441, 2011; in the data active means inhibition above about 50%;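 further: plate controls were vehicle with enzyme for no effect and no enzyme for full effect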
GSK3 alpha inh = blockers of GSK3A enzyme activity – biochemical, luminescence, cell-free homogeneous, HTS, primary screen; Glycogen synthase kinase-3 alpha (Homo sapiens), P49840; GSK-3 alpha kinase, ADP-Glo luminescence, 60 min; inhibition, % at 10 µM; actives 0.1% (n = 320,000);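 active means more than half of replicates show inhibition above 20%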;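 further: GST-tagged GSK-3 alpha with peptide substrate and 25 µM ATP; 0% = DMSO neutral wells and 100% = GW8510 positive control wells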
Dyrk1A artifact = ADP-Glo luciferase interference without Dyrk1A, dose response, artefact control for Dyrk1A inhibitor project, biochemical, luminescence, cherry-pick, set 02; shares compounds with Dyrk1A ADPGlo; ADP-Glo luciferase artifact assay, no Dyrk1A; AC50, µM (titrated, usually from 12 µM), for the others: at the top dose activity change, negative = inhibition; 1,300 tested, under 10 active; AID 588348, 2011;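 active means fitted half-maximal dose AC50 no more than ten times the top valid tested dose, with luminescence dropping as dose rises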
An asterisk follows results filed as active; · = not tested or not shown. The sample as a whole holds a higher share of hits than the screen did.

SMILES	STK33 inh	GSK3beta inhib	Dyrk1A ADPGlo	GSK3 alpha inh	others
CC1=CC(O)C(O)C2(C)C1CC1OC(=O)CC3C(C)C(O)C(=O)C2C13CO (stereo not drawn)	·	·	-3	·
COc1cc2c(cc1O)C[C@H]1NCCc3cc4c(c-2c31)OCO4	7	-46	72*	23
c1ccc(C2NCCc3[nH]cnc32)cc1 (stereo not drawn)	-1	1	-4	3
CCOc1ccc(-n2c(-c3cccs3)nc3ccccc3c2=O)cc1	-1	2	0	-1
Cc1ccccc1C1=NCC(=O)N(CC(=O)NCc2ccco2)c2sc3c(c21)CCCC3	0	·	7	0
O=c1[nH]c(=O)n(-c2ccccc2)c(O)c1/C=C1/C(c2ccccc2)=Nc2ccccc21	16	0	61*	7	Dyrk1A artifact=7%
CCC(=NCCCn1ccnc1)c1c(O)n(-c2ccccc2)c(=O)[nH]c1=O	-2	-1	·	29
COc1ccc2c3c([nH]c2c1)C(C)NCC3 (stereo not drawn)	0	2	74*	1	Dyrk1A artifact=9%
[N-]=[N+]=NCCN1CCC(O)CCC1=O (stereo not drawn)	-2	3	48	0
Cc1cc2c(s1)NC(=O)CN=C2c1cccs1	4	-23	17	54*
NC(=S)c1cn(C2OC(CO)C(O)C2O)c2ncnc(N)c12 (stereo not drawn)	67*	-52*	95*	64*	Dyrk1A artifact=7%
CCN1C(=O)C(=C2C=C(C)N(Cc3ccco3)C(C)=C2)C(=O)N(CC)C1=S	4	-2	13	55*
COc1cc(O)cc2c1cc([N+](=O)[O-])c1c(C(=O)O)cc3c(c12)OCO3	·	·	47	·
CC1=NCCc2c1[nH]c1cc(O)ccc21	2	·	79*	3	Dyrk1A artifact=10%
CCn1nc(-c2cccs2)nc2c(=O)n(C)c(=O)nc1-2	·	·	63*	·
CN1CCc2nc3sc(C#N)c(N)c3c(-c3cccs3)c2C1	4	-6	51*	95*	Dyrk1A artifact=6%
CC[n+]1c(/C=C/N(C)c2ccccc2)sc2ccc(Cl)cc21	0	-53*	·	10
COC(=O)C1C(C(=O)O)C2(Cl)C(Cl)=C(Cl)C1(Cl)C2(Cl)Cl (stereo not drawn)	·	·	-1	·
COc1ccc2c3c([nH]c2c1)C(C)=NCC3	2	-2	86*	-3	Dyrk1A artifact=9%
COc1cc2ccc(=O)oc2c2ccoc12	-1	-1	59*	1	Dyrk1A artifact=7%
C[C@H]1CCCC(=O)CCC/C=C/c2cc(O)cc(O)c2C(=O)O1	28*	-44	-5	52*
COC(=O)C1=C(c2ccc(F)cc2OCc2ccccc2)C[C@@H]2CC[C@H]1N2C(=O)NC1CCCCC1	-2	·	6	-1
Cc1ccnc(NC(=O)CCCc2ccc(N(CCCl)CCCl)cc2)n1	·	·	2	·
O=C(NC1CCCCC1)N1C[C@H]2C[C@@H](C1)c1cccc(=O)n1C2	-3	1	3	-2
CO[C@@H]1C=CC23c4cc5c(cc4CO[C@]2(O)CN(C)[C@H]3C1)OCO5 (stereo partly drawn)	0	·	0	-3
SMILES	STK33 inh	GSK3beta inhib	Dyrk1A ADPGlo	GSK3 alpha inh	others
COc1ccc2nc(NC(=O)CCc3nc(C4=CCN(C)CC4)no3)sc2c1	3	-1	37	53*
N#CC(C#N)=Cc1ccc(N2CCOCC2)cc1	0	-1	-11	0
COc1ccc(-n2c(/C=C/c3ccc(O)cc3)nc3ccccc3c2=O)cc1	1	1	3	-1
O=C1CN=C(c2ccccc2)c2c(sc3c2CCCC3)N1	-1	-27	-3	56*
COc1ccc2[nH]c3c(c2c1)CCNC3C (stereo not drawn)	0	-6	-2	-2
N#C/C(=C\c1ccc(O)cc1)C(=O)O (tested in a mixture with another compound)	·	·	79*	·	Dyrk1A artifact=8%
COc1cc(O)cc2c1C(=O)OC(C)CCCC(=O)CCC/C=C\2 (stereo not drawn)	0	-2	-8	-2
COc1cccc(NC2=NCCCS2)c1	0	2	10	0
Cc1cccc(-n2c(O)c(/C=C3/C(c4ccccc4)=Nc4ccccc43)c(=O)[nH]c2=O)c1	1	1	60*	3	Dyrk1A artifact=10%
Oc1cc2c(cc1O)[C@H]1c3ccccc3CN[C@@H]1CC2	28*	-2	·	8
COC(=O)C(Cc1ccc(N(CCCl)CCCl)cc1)N=Cc1ccccc1O (stereo not drawn)	0	-3	0	-1
O=C1CN=C(c2cccs2)c2c(sc3c2CCCC3)N1	-2	-59*	-3	82*
Cc1ccc(-n2c(O)c(C=NCCC3=CCCCC3)c(=O)[nH]c2=O)cc1	0	-4	1	20

Source: PubChem (Broad Institute)
